# Assay results as given in the RNAGym collection of RNA variant scans (doi:10.1126/science.aae0568).
# This sample holds only a part of the variants without activity.
# B1: tRNA (parent)
# chain: GUUCCGUUGGCGUAAUGGUAACGCGUCUCCCUCCUAAGGAGAAGACUGCGGGUUCGAGUCCCGUACGGAACG
# Variants of: B1
# Test: yeast fitness relative to wild type (ratio to wild type); higher = fitter; tRNA-Arg(CCU), competitive growth, 37 C, YPD
# Method in brief: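 The tRNA-Arg(CCU) gene variants were made by chemical synthesis with a 3% per-site mutation rate at 69 sites and inserted at the native genomic locus of Saccharomyces cerevisiae. After pooling, the strains were competed in YPD at 37°C for 24 hours in six parallel replicates. Gene amplicons from the start population and each end population were read by 100-nucleotide paired-end sequencing, and Darwinian fitness relative to wild type was taken from genotype frequency changes. Genotypes needed ≥ 100 starting reads, and estimates < 0.5 were set to 0.5.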
row,Variant,yeast fitness
1,GUUCCGUUGGCGUGAUGGUAACGCGUCUCCCUCCAAAGGAGAAGACUGCGGGUUCGAGUCCCGUACGGAACG [A14G U35A],0.561
2,GUUCCGUUGGCGUGAUGGUAACGCGUCUCCCUCCAAAGGAGUAGAGUGCGGGUUCAAGUCCCGUACGGAACG [A14G U35A A42U C46G G56A],0.524
3,GUUCCGUUGGCGUGAUGGUAACGCGUCUCCCUCCCAAGGAGAAGACUGCGGGUUCGAGUCCCGUACGGAACG [A14G U35C],0.635
4,GUUCCGUUGGCGUGAUGGUAACGCGUCUCCCUCCCAAGGAGAAGACUGCGGGUUCGAGUCCGGUGCGGAACG [A14G U35C C62G A65G],0.635
5,GUUCCGUUGGCGUGAUGGUAACGCGUCUCCCUCCGAAGGGGAAGACUGCGGGUUCGGGUCCCGUACGGAACG [A14G U35G A40G A57G],≤ 0.5
6,GUUCCGUUGGCGUGAUGGUAACGCGUCUCCCUCCGAAGGAGAAGACUGCGGCUUCGAGUCCCGUACGGAACG [A14G U35G G52C],≤ 0.5
7,GUUCCGUUGGCGUGAUGGUAACGCGUCUCCCUCCUAAGGAGAAGACAGCGGGUUCGAGUCCCGUACGGAACG [A14G U47A],0.776
8,GUUCCGUUGGCGUGAUGGUAACGCGUCUCCCUCCUAAGGAGAAGACAGCGGGUUCGAGUCCCGUACGGCACG [A14G U47A A69C],≤ 0.5
9,GUUCCGUUGGCGUGAUGGUAACGCGUCUCCCUCCUAAGGAGAAGACCGCGGGUUCGAGUCCCGUACGGAACG [A14G U47C],0.871
10,GUUCCGUUGGCGUGAUGGUAACGCGUCUCCCUCCUAAGGAGAAGACCGCGGGUUCGAGUCCCGUACGAAACG [A14G U47C G68A],≤ 0.5
11,GUUCCGUUGGCGUGAUGGUAACGCGUCUCCCUCCUAAGGAGAAGACGGCGGGUUCGAGUCCCGUACGGAACG [A14G U47G],0.516
12,GUUCCGUUGGCGUGAUGGUAACGCGUCUCCCUCCUAAGGAGAAGACGGCGGGUUCGAGUCCUGUACGGAACG [A14G U47G C62U],≤ 0.5
13,GUUCCGUUGGCGUGAUGGUAACGCGUCUCCCUCCUAAGGAGAAGACUGCGGGAUCGAGUCCCGUACGGAACG [A14G U53A],0.63
14,GUUCCGUUGGCGUGAUGGUAACGCGUCUCCCUCCUAAGGAGAAGACUGCGGGCUCGAGUCCCGUACGGAACG [A14G U53C],0.775
15,GUUCCGUUGGCGUGAUGGUAACGCGUCUCCCUCCUAAGGAGAAGACUGCGGGUGCGAGUCCCGUACGGACCG [A14G U54G A70C],≤ 0.5
16,GUUCCGUUGGCGUGAUGGUAACGCGUCUCCCUCCUAAGGAGAAGACUGCGGGUUCGAGCCCCGUACGGAACG [A14G U59C],0.923
17,GUUCCGUUGGCGUGAUGGUAACGCGUCUCCCUCCUAAGGAGAAGACUGCGGGUUCGAGGCCCGUACGGAACG [A14G U59G],0.774
18,GUUCCGUUGGCGUUCUGGUAACGAGACUCCCUCCUAAGGAGAAGACUGCCGGUUCGAGUCCCGUACGGAACG [A14U A15C C24A U26A G50C],0.544
19,GUUCCGUUGGCGUUCUGGUAACGCGUCUCCAUCCUAAGGAGAAGACUGCGGGUUCGAGUCCCGUACGGAACG [A14U A15C C31A],≤ 0.5

row,Variant,yeast fitness
1,GUUCCGUUGGCGUUCUGGUAACGCGUCUCCGUCCUAAGGAGAUGACUGCGGGUUCGAGUCCCGUACGGAGCG [A14U A15C C31G A43U A70G],0.556
2,GUUCCGUUGGCGUUCUGGUAACGCGUCUCCGUCCUAAGGAGAAGACUGCAGGUUCGAGUCCCGUACGGAACG [A14U A15C C31G G50A],0.665
3,GUUCCGUUGGCGUUCUGGUAACGCCUCUCCCUCCUAAGGAGAAGACUGCGGGUUCGAGUCCCGUACGGAACG [A14U A15C G25C],≤ 0.5
4,GUUCCGUUGGCGUUCUGGUAACGCGUCUCCCUCCUAAGCAGAAGACUGCGGGUUCGAGUCCCGUACGGAACG [A14U A15C G39C],0.546
5,GUUCCGUUGGCGUUGUGGUACCGCGUCUCCCUCCUAAGGAGAAGACUGCGGGUUCGAGUCCCGUACGGAACG [A14U A15G A21C],0.536
6,GUUCCGUUGGCGUUGUGGUAACGCGUCUCCCUCCUAAGGAGACGACUGCGGAUUCAAGUCCGGUGCGGAACG [A14U A15G A43C G52A G56A C62G A65G],0.607
7,GUUCCGUUGGCGUUGUGGUAACGCGUCUCCCUCCUAAGGAGAAGCCUGCAGGUUCGAGUCCUGUACGGAACG [A14U A15G A45C G50A C62U],0.526
8,GUUCCGUUGGCGUUGUGGUAACGCGUCUCCCUCCUAAGGAGAAGACUGCGGGUUCGAGUCCCGUGCGGAACG [A14U A15G A65G],≤ 0.5
9,GUUCCGUUGGCGUUGUGGUAACGCGUCUCCCUCGUAAGGAGAAGACUGCGGGUUCGAGUCUCGUACGGAACG [A14U A15G C34G C61U],≤ 0.5
10,GUUCCGUUGGCGUUGUGGUAACGCGUCUCCCUCCUAAGGAGAAGACUGGGGGUUCGAGUCCCGUACGGAACG [A14U A15G C49G],≤ 0.5
11,GUUCCGUUGGCGUUGUGGUAACGCGUCUCCCUCCUAAGGAGAAGACUGCGGGGUCGAGUCCCGUACGGAACG [A14U A15G U53G],≤ 0.5
12,GUUCCGUUGGCGUUUUGGUAACGCGUAUGCCUCCUAAGGAGAACACUGCGGGUUCGAGUCCCGUAAGGAGCG [A14U A15U C27A C29G G44C C66A A70G],≤ 0.5
13,GUUCCGUUGGCGUUUUGGUAACGCGUCUCCCUCCUAAGGAGAAGACUGAGCGUUCGAGACCCGUACGGAACG [A14U A15U C49A G51C U59A],≤ 0.5
14,GUUCCGUUGGCGUUAUGGUCAUGUGUCUCCCUCCUAAGGAGAAGACUGGGGGAUCCAGUCCCGUACGGAACG [A14U A20C C22U C24U C49G U53A G56C],0.547
15,GUUCCGUUGGCGUUAUGGUCACGAGUCUCCCUCCUAAGGAGAAGACUGCGGGUUCGAGUCCCGUACGGAACG [A14U A20C C24A],0.554
16,GUUCCGUUGGCGUUAUGGUCACGUGUCUCCCUCCUAAGGAGAAGACUGCGGGUUCGAGUCCCGUACGGAACG [A14U A20C C24U],≤ 0.5
17,GUUCCGUUGGCGUUAUGGUCACGCGUUUCCCUCCCAAGGAGAAGACUACGGGUUCGAGUCCCGUACGGAUCG [A14U A20C C27U U35C G48A A70U],≤ 0.5
18,GUUCCGUUGGCGUUAUGGUCACGCGUCUCCGUCCUAAGGAGAAGACUGCGGGUUCGAGUCCCGUAAGGAACG [A14U A20C C31G C66A],≤ 0.5
19,GUUCCGUUGGCGUUAUGGUCACGCGUCUCCUUCCUAGGGAGAAGACUGCGGGUUCGAGUCCCGUACGGAACG [A14U A20C C31U A37G],≤ 0.5
